Bioassay records deposited in PubChem BioAssay by Broad Institute.
SKKanGAS inh = inhibitors of SKKanGAS S. pyogenes growth in kanamycin (SK-promoter or general growth effect) | BacTiter-Glo, 6 h | inhibition, % at 7.5 µM | 300,000 compounds, 1.3% hits | AID 1662;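 active = mean replicate score, as percent of positive control median, at least 50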;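 note: strain carries kanamycin resistance gene driven by streptokinase promoter and grows in 40 µg/ml kanamycin; loss of luminescence reflects streptokinase promoter inhibition or plain growth inhibition; 0% = median of DMSO wells and 100% = positive control at its reference dose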
Beta cell apopt = beta cell apoptosis inhibition | INS-1E cytokine-induced death, ATP luminescence, 48 h; percent of positive-control rescue, neutral wells zero | AID 435005 | protection from apoptosis, % (test concentration not listed) | 300,000 compounds, 0.8% hits;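 active = Every replicate reaches about 75%, or at least half do and their mean reaches it too, limit read from the data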;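 note: 0% = cytokine-treated negative control wells and 100% = positive control rescue; higher means more ATP so stronger rescue from cytokine killing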
T cruzi inh = T. cruzi replication inhibition. T. cruzi beta-gal in NIH3T3, luminescence, 90 h. inhibition, % (no concentration beside the values). AID 1885. 300,000 compounds, 1.4% hits;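 active = mean inhibition across valid replicates above about 55%, limit read from the data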;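 note: signal also drops with host cell toxicity which is not excluded here; 0% = plate median of DMSO wells and 100% = zero luminescence signal; higher percent means less beta-gal luminescence so fewer parasites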
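System: NIH/3T3 fibroblasts plus reporter T. cruzi. Medium: DMEM plus 2% FBS. Probe or stimulus: 5000 reporter trypomastigotes per well. Compound: single 50 nL compound addition per well in DMSO. Incubation: co-culture of at least 90 h after 3 h attachment. Detection: GalScreen β-gal luminescence, detergent lysis, 60 min. Evaluation: parasite load inhibition, %.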
PfHsp90 yeast 2 = inhibits growth of yeast expressing Plasmodium falciparum Hsp90; S. cerevisiae expressing PfHsp90, BacTiter-Glo ATP, 48 h; yeast lacking PDR1 and PDR3 efflux regulators; inhibition, % at 9.4 µM; 310,000 compounds, 0.32% hits; AID 504621;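 active = every replicate shows inhibition above about 80%, whatever the replicate mean, limit read from the data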;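 note: 0% = DMSO neutral controls and 100% = 20 µM radicicol positive controls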
CSC inhib = blocks cancer stem cells; cancer stem cell-like cells viability, luminescence; inhibition, % at 7.5 µM; 300,000 compounds, 1.1% hits; in the data active = inhibition above about 75%; tested in HMLE shEcad cells
HIF act = HIF pathway transcriptional activation. U2OS HRE-luciferase reporter, luminescence; normalized: DMSO 0%, desferrioxamine 100%. 300,000 compounds, 0.32% hits. AID 1910. activation, % at 7.5 µM (by protocol);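 active = mean activation of at least 10% of the iron chelator positive control signal, with at least half of replicates also reaching 10%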
* marks the source's active call; other numbers are inactive results; ? = inconclusive; · = no result shown. Sampled rows, rich in hits. Any-hit rate of the full collection: about 3.6%.

SMILES	SKKanGAS inh	Beta cell apopt	T cruzi inh	PfHsp90 yeast 2	CSC inhib	HIF act
CS(=O)(=O)NCCCNc1ccc(C(F)(F)F)cc1[N+](=O)[O-]	-10.5	0.9	9.3	0.8	-8.6	-0.1
CCN1C(=O)CC(N2CCC(C(=O)OC)CC2)C1=O (centres undefined)	2.4	·	-8.6	-12.1	-4.7	0.2
Cc1sc2ncnc(N3CCC(C(=O)Nc4ccc(Br)cc4Br)CC3)c2c1C	2.8	3.8	14.8	-0.1	2.3	-0.3
CC1(C)C([N+](=O)[O-])C(c2ccc(Cl)cc2)NC(c2ccc(Cl)cc2)C1[N+](=O)[O-] (centres undefined)	38.3	0.5	57.6*	-13.7	51.1	-0.4
Cc1ccc2sc(NNC(=O)c3cc(-c4cccs4)nc4ccccc34)nc2c1C	90.2*	·	42.7	·	38.2	0.1
CCOc1ccccc1/C=N\Nc1cnn(Cc2ccccc2)c(=O)c1Cl	35.0	-1.6	55.7*	-17.7	-2.9	-0.8
O=C(COc1ccc(Cl)cc1Cl)N/N=C/CCc1ccccc1	1.1	-10.3	-0.4	8.2	-9.9	10.5*
O=C1CC(c2ccc(F)cc2)CC2=C1C=Nc1ccccc1N2 (centres undefined)	4.8	-2.8	3.3	·	103.1*	0.0
CSc1nc(SCC(=O)O)c2sc3nc(-c4ccccc4)c4c(c3c2n1)CCC4	68.4*	·	30.0	-20.0	·	0.1
O=[N+]([O-])c1ccc(/C=N/Nc2nc(-c3ccccc3)c3cc(Br)ccc3n2)o1	94.7*	-0.3	?	-45.0	-3.8	-8.5
COc1ccccc1C(=O)Nc1ccnn1C1CCN(Cc2cnc(N(C)C)s2)CC1	4.7	-4.0	55.9*	23.2	0.4	1.3
COc1ccc(/C=N/Nc2cc(N3CCOCC3)ncn2)c(OC)c1	-2.9	0.9	-8.3	-0.2	-15.3	0.6
COc1ccc(-c2csc(NC(=O)c3ccccc3NS(=O)(=O)c3ccc(C)cc3)n2)cc1	53.8*	44.3	3.3	-10.5	6.6	0.7
O=C(N/N=C/c1cc(Cl)ccc1O)c1ccc(Br)cc1	·	112.4*	·	-0.9	99.5*	·
OC(COCC(F)(F)C(F)(F)C(F)(F)C(F)F)Cn1c2ccccc2c2ccccc21 (centres undefined)	11.2	3.2	59.2*	-11.5	103.2*	-0.3
Cc1ccc(-c2nc3n(n2)Cc2ccccc2-3)cc1	4.1	17.6	1.1	9.6	24.5	-3.6
COc1ccc(OC)c(NC(=O)CN(Cc2ccc(F)cc2)C2CCCCC2)c1	11.8	100.5*	23.0	1.6	22.7	-0.4
COc1ccc(CCNc2ncnc3[nH]ncc23)cc1OC	0.2	-6.0	-13.9	-1.5	14.6	0.7
COc1ccc(NC2CCN(C3CC(=O)N(c4ccc(F)c(Cl)c4)C3=O)CC2)cc1 (centres undefined)	0.4	-4.1	-3.6	101.9*	-8.0	-0.2
Cc1ccc(NS(=O)(=O)c2cccc(C(=O)N3CCN(C(=O)c4ccco4)CC3)c2)cc1	·	3.1	·	-0.8	-4.4	·
Oc1ccc(Cn2ccnc2)c2cccnc12	-13.1	-3.5	24.8	23.1	·	-0.3
Oc1c(C(c2ccccn2)N2CCCCC2)cc(Cl)c2cccnc12 (centres undefined)	54.2*	26.5	20.1	4.7	70.1	-0.2
CCN1CCN(C(=O)c2cc3cc(F)ccc3[nH]2)CC1	-3.7	-7.5	26.1	26.6	-5.2	0.1
N#Cc1ccc(OCCOCCNC2CCCC2)cc1	2.1	-5.4	66.9*	-5.7	-34.9	-0.2
Cc1ccc(NC(=O)CN2C(=O)NC(C)(CC(C)C)C2=O)c(Br)c1 (centres undefined)	·	4.0	·	-30.6	-6.7	·
SMILES	SKKanGAS inh	Beta cell apopt	T cruzi inh	PfHsp90 yeast 2	CSC inhib	HIF act
O=C(Cc1ccc(NC(=O)C2CCCN(C(=O)c3ccccc3)C2)cc1)Nc1ccc(C(=O)N2CCOCC2)cc1 (centres undefined)	·	·	·	-2.5	·	·
CCOC(=O)c1c(NC(=O)CSc2nnnn2-c2ccccc2OCC)sc2c1CC(C)(C)NC2(C)C	-6.4	37.5	56.6*	2.2	55.8	0.0
Cc1cc2oc(=O)cc(CN3CCN(C/C=C/c4ccccc4)CC3)c2cc1O	7.0	11.6	55.0*	-3.4	-6.9	-0.2
Cc1ccc(-c2cc(C(F)F)n3ncc(C(=O)N4CCN(c5ccccn5)CC4)c3n2)cc1	12.4	6.4	60.1*	-28.4	-17.6	0.0
COc1ccc(S(=O)(=O)Nc2ccccc2C(=O)NCc2cccnc2)cc1	6.2	0.7	-4.9	-12.5	·	0.3
Cc1cc(C)c(OCCCNCc2ccccc2)c(Br)c1	-0.9	-2.0	20.4	-0.3	25.3	0.6
O=C(C1CCC1)N1CCN(S(=O)(=O)c2ccc(Br)cc2Cl)CC1	2.9	-0.6	14.6	14.1	-9.7	-1.0
COc1ccc(C(=O)NCC2(c3ccccc3)CCCC2)c(OC)c1	6.3	12.0	20.6	31.0	83.4*	-1.7
COc1cc(/C=N/NC(=O)c2nc(-c3ccccc3)n(-c3ccccc3)n2)ccc1O	2.4	-1.9	13.8	-0.6	-9.1	-0.1
COc1cc(N2C(=O)c3ccccc3C2=O)c(Cl)cc1C(=O)OCC(=O)N(C)C	7.4	-2.6	-18.2	-10.0	4.8	-0.5
CCN1CCN(C(=O)c2cnn3c(C(F)F)cc(-c4ccc(C)cc4)nc23)CC1	7.6	-4.8	12.4	24.7	-6.8	0.1
O=[N+]([O-])c1ccc(O)c(Nc2ncnc3ccc(Br)cc23)c1	50.6*	21.8	8.4	3.3	72.0	-0.4
CCCCC[C@H]1CN(Cc2ccccc2)C(=O)[C@@H]1CC(=O)NCc1ccc(OC)cc1	2.0	-2.7	-1.4	38.0	15.7	-2.2
S=c1[nH]nc(-c2ccncc2)n1/N=C/c1cn(-c2ccccc2)nc1-c1ccccc1	50.8*	-19.6	11.0	·	41.9	1.2
O=C(/C=C/c1ccc2c(c1)OCO2)Nc1cccnc1	-5.8	-3.3	1.9	29.6	83.1*	11.2*
O=C(CCS(=O)(=O)c1ccc(Cl)cc1)N1CCCc2ccccc21	-2.0	-0.4	-2.8	2.7	9.2	1.1
COc1cc2ccccc2cc1C(=O)Nc1ccc(Cl)cn1	-3.2	·	6.5	-14.1	-9.0	3.6
C/C(=N/Nc1nc(-c2ccccc2)cc(-c2ccc(F)cc2)n1)c1cccc(N)c1	14.6	79.0*	25.3	-25.2	42.7	0.9
CCCCn1c(N)c(-c2nc3ccccc3o2)c2c([N+](=O)[O-])nn(CC)c(=O)c21	0.6	-3.4	26.6	-31.9	5.3	-0.6
O=C(Nc1cccc(Cl)c1N1CCCC1)c1ccc([N+](=O)[O-])o1	·	1.6	·	2.6	100.1*	·
O=[N+]([O-])c1cc(-c2nc3nc4ccccc4nc3n2CCc2ccccc2)cc([N+](=O)[O-])c1	4.8	-5.4	55.5*	23.4	12.8	-0.1
CCCCOCCCNc1ncnc2c1[nH]c1ccccc12	0.8	113.5*	24.0	-29.4	25.6	0.0
CS(=O)(=O)c1nsc2nc(=O)c(/C=C3\C=Nc4ccccc43)c(N)n12	19.9	3.0	-9.9	0.5	-13.6	-0.1
